Key:
[1] = Drug metabolism in sandwich-cultured rat hepatocytes assessed as fold increase in DB829 at 10 uM after 2 hrs of incubation by HPLC-MS/MS analysis; type: ADME, cell-based, Hepatocyte
Summary of the method: (§1)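 Sandwich-cultured hepatocytes were used on day 5 (human) or day 4 (rat) and rinsed with warm phenol-red-free DMEM. They were then exposed to 10 µM DB868 (0.1–0.2% DMSO) at 37°C. Medium and methanol/water cell lysates were collected at 0.5, 2, 4 and 24 h. Analytes were quantified by HPLC/MS/MS with deuterated internal standards; protein by Bradford. Replicates: 6 (human) or 4 (rat).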

Liver microsome [2] = assay: Drug metabolism in rat liver microsomes assessed as (Z)-N'-hydroxy-6-(5-(5-((Z)-N'-methoxycarbamimidoyl)pyridin-2-yl)furan-2-yl nicotinimidamide formation measured per mg of protein by HPLC-MS/MS analysis; type: ADME
Summary of the method: (§2)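 M1 formation kinetics: HLM or RLM (0.5 mg/mL) in phosphate pH 7.4 with MgCl2, DB868 0.1–100 µM, started with 2 mM NADPH. Run 5 min (HLM) or 10 min (RLM) under initial-rate conditions (<20% consumption) in triplicate. Quantified by HPLC/MS/MS with d6-DB868 internal standard. Fitted to a one-enzyme (HLM) or two-enzyme (RLM) Michaelis–Menten model; Clint = Vmax/Km.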

Liver microsome [3] = assay: Drug metabolism in rat liver microsomes assessed as (Z)-N'-hydroxy-6-(5-(5-((Z)-N'-methoxycarbamimidoyl)pyridin-2-yl)furan-2-yl nicotinimidamide formation measured by HPLC-MS/MS analysis; type: ADME; summary of the method: as §2
[4] = Drug metabolism in sandwich-cultured human hepatocytes assessed as (Z)-N'-hydroxy-6-(5-(5-((Z)-N'-methoxycarbamimidoyl)pyridin-2-yl)furan-2-yl)nicotinimidamide at 10 uM after 4 hrs of incubation by HPLC-MS/MS analysis; type: ADME, cell-based, Hepatocyte; summary of the method: as §1
Cytochrome P450 1A2 [5] = target: T1, Cytochrome P450 1A2 (Homo sapiens, UniProt P05177); assay: Prodrug conversion assessed as human recombinant CYP1A2-mediated (Z)-N'-hydroxy-6-(5-(5-((Z)-N'-methoxycarbamimidoyl)pyridin-2-yl)furan-2-yl) nicotinimidamide formation at 5 uM […] by HPLC-UV chromatogram; type: ADME; details: recombinant enzyme, 3 h
T1 sequence (P05177 whole entry): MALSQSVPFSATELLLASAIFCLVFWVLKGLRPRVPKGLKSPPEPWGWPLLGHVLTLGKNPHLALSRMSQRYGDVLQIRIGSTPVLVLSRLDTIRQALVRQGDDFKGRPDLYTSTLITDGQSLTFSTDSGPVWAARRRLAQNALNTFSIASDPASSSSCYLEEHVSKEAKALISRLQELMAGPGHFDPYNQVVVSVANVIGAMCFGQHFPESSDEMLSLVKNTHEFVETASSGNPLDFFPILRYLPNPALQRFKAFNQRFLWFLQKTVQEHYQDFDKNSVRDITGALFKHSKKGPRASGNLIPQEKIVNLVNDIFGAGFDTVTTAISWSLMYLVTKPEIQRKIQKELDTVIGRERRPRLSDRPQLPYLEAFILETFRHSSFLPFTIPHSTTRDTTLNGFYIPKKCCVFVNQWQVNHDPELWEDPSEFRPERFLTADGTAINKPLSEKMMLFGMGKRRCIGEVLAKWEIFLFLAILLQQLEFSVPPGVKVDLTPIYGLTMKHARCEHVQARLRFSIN

Liver microsome [6] = assay: Intrinsic clearance in human liver microsomes assessed as (Z)-N'-hydroxy-6-(5-(5-((Z)-N'-methoxycarbamimidoyl)pyridin-2-yl)furan-2-yl nicotinimidamide formation measured per mg of protein by HPLC-MS/MS analysis; type: ADME; summary of the method: as §2
Liver microsome [7] = assay: Prodrug conversion in rat liver microsomes assessed as elution time at 10 uM after 180 mins incubation by HPLC-UV chromatography; type: ADME; details: 3 h
Summary of the method: (§3)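 HLM or RLM (0.5 mg/mL) were incubated in triplicate in 100 mM phosphate pH 7.4 with 10 mM MgCl2 and an NADPH-regenerating system (1 mM NADP+, glucose 6-phosphate, G6PDH). DB868 was 10 µM. Sampled up to 180 min. Prodrug and metabolites were measured by HPLC-UV at 359 nm and expressed relative to initial prodrug; DB829 LLOQ 50 nM.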

Cytochrome P450 1A2 [8] = target: T2, Cytochrome P450 1A2 (Rattus norvegicus, UniProt P04799); assay: Prodrug conversion assessed as rat recombinant CYP1A2-mediated (Z)-N'-hydroxy-6-(5-(5-((Z)-N'-methoxycarbamimidoyl)pyridin-2-yl)furan-2-yl) nicotinimidamide formation at 5 uM after 180 mins incubation by HPLC-UV chromatogram; type: ADME; details: recombinant enzyme, 15 min, in the assay text read “15 mins” for “180 mins”
T2 sequence (P04799 whole entry): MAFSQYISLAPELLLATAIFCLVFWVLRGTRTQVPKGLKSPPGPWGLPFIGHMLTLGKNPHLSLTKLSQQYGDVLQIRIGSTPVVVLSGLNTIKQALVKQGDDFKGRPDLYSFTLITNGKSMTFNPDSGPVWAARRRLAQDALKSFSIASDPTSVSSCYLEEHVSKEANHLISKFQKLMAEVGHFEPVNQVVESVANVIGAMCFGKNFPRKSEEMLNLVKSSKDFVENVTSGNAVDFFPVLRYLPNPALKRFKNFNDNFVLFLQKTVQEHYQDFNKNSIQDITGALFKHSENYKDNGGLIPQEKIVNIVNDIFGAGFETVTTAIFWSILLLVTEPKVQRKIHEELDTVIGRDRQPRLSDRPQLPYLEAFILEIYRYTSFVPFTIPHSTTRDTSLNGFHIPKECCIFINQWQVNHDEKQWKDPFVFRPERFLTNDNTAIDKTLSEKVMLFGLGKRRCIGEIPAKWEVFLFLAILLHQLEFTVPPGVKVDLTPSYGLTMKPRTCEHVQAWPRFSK
Summary of the method: (§4)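 Insect-cell-expressed human or rat P450 (with NADPH-P450 reductase, some also with cytochrome b5) at 0.1 pmol/µL in 100 mM potassium phosphate pH 7.4 with 10 mM MgCl2. DB868 (for M1) or M1 (for M2) was added at 5 µM (0.5% DMSO) and started with 2 mM NADPH. Stopped after 15 min with ice-cold acetonitrile, then HPLC-UV. Duplicate incubations.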

Cytochrome P450 1A2 [9] = target: T2, Cytochrome P450 1A2; assay: Prodrug conversion assessed as rat recombinant CYP1A2-mediated (3Z,3'Z)-6,6'-(furan-2,5-diyl)bis(N'-hydroxynicotinimidamide) formation at 5 uM after 180 mins incubation by HPLC-UV chromatogram; type: ADME; details: recombinant enzyme, 15 min, in the assay text read “15 mins” for “180 mins”; summary of the method: as §4
Liver microsome [10] = assay: Ratio of drug metabolism in […] to drug metabolism in rat hepatocytes at 10 uM after 4 hrs of incubation by HPLC-MS/MS analysis; type: ADME, cell-based, Hepatocyte
[11] = Biotransformation in sandwich-cultured rat hepatocytes assessed as depletion of compound at 10 uM after 4 hrs of incubation by HPLC-MS/MS analysis; type: ADME, cell-based, Hepatocyte; details: read-out: Drug metabolism; summary of the method: as §1
Liver microsome [12] = assay: Drug metabolism in human liver microsomes assessed as (Z)-N'-hydroxy-6-(5-(5-((Z)-N'-methoxycarbamimidoyl)pyridin-2-yl)furan-2-yl nicotinimidamide formation measured by HPLC-MS/MS analysis; type: ADME; summary of the method: as §2
Liver microsome [13] = assay: Prodrug conversion in rat liver microsomes assessed as depletion of compound at 10 uM after 180 mins incubation by HPLC-UV chromatography; type: ADME; details: 3 h; summary of the method: as §3
[14] = Drug metabolism in sandwich-cultured rat hepatocytes assessed as DB829 at 10 uM after 24 hrs of incubation by HPLC-MS/MS analysis; type: ADME, cell-based, Hepatocyte; summary of the method: as §1

SMILES: CO/N=C(\N)c1ccc(-c2ccc(-c3ccc(/C(N)=N/OC)cn3)o2)nc1.Cl
- fold change (FC) [1]: 23
- Vmax (Liver microsome [2]): 12 pmol/min
- Km (Liver microsome [3]): 0.5 µM
- Drug metabolism [4]: metabolite_detected
- Drug metabolism (Cytochrome P450 1A2 [5]): metabolite_detected
- CLint (Liver microsome [6]): 31 µL/min/mg
- Retention_time (Liver microsome [7]): 18.5 min
- Drug metabolism (Cytochrome P450 1A2 [8]): metabolite_detected
- Drug metabolism (Cytochrome P450 1A2 [9]): metabolite_detected
- Ratio (Liver microsome [10]): 25
- metabolised at 4 h, 10 µM [11]: 50%
- Km (Liver microsome [12]): 11 µM
- Drug metabolism (Liver microsome [13]): 43%
- Drug metabolism [14]: metabolite_detected

— ChEMBL document CHEMBL3525966, “Compartmental and enzyme kinetic modeling to elucidate the biotransformation pathway of a centrally acting antitrypanosomal prodrug” (Drug Metab Dispos, 2013)
